The record followed here is article PMC2822702 (Biochimica et biophysica acta, 2009).

One test has as its target T1, Bid R187E (Mus musculus, UniProt P70444, R187E).
T1 sequence (P70444 1-195 R187E): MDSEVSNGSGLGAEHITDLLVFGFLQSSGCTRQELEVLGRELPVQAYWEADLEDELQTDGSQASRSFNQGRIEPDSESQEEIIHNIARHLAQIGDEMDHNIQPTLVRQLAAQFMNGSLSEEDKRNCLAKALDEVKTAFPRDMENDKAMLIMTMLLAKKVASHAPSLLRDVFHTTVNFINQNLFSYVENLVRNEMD
Kind of test: ADIFAB fluorescence quenching. Type of test: binding. Particulars: recombinant mouse Bid R187E mutant, ADIFAB 0.2 μM, room temperature. In outline: (§1)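 Recombinant N-terminal His6-tagged mouse Bid was expressed in E. coli BL21(DE3)pLysS and purified on a chelating affinity column. ADIFAB at 0.2 μM in 10 mM Tris pH 8.0, 0.15 M NaCl, 1 mM EGTA was run alone or with Bid at 22–24 °C. Lipid ligand was titrated with excitation at 390 nm and emission read at 410–610 nm. Kd was taken from Stern–Volmer (F0/F) slopes.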

The target of another test is T2, wt Bid (Mus musculus, UniProt P70444).
T2 sequence (P70444 1-195): T1 sequence (P70444 1-195 R187E) with E187R
As to the kind of experiment: ADIFAB fluorescence quenching. Type of test: binding. Particulars: recombinant mouse wt Bid, ADIFAB 0.2 μM, room temperature. In outline:
as §1

The target in a further test is T3, Bid K157E (Mus musculus, UniProt P70444, K157E).
T3 sequence (P70444 1-195 K157E): T1 sequence (P70444 1-195 R187E) with K157E, E187R
Kind of test: ADIFAB fluorescence quenching. Type of test: binding. Particulars: recombinant mouse Bid K157E mutant, ADIFAB 0.2 μM, room temperature. In outline:
as §1

A further test has as its system mouse liver mitochondria. As to the kind of experiment: Cell-free assay of cytochrome c release from isolated mitochondria. Particulars: for release of cytochrome c: 200 nM full-length recombinant Bid protein, no exogenous lysolipids, 15 min. The class given is biochemical. In outline: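 They were incubated 15 min at 22 °C with 200 nM recombinant full-length mouse Bid plus 2 μM LPC-C16 added from ethanol, then pelleted. Supernatant cytochrome c was immunoblotted and quantified by densitometry (n=3, t-test), with controls of 500 μM LPC-C16 and no Bid.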

Test [1] deals with FSK7 mouse mammary epithelial cells. As to the kind of experiment: Anoikis of mammary epithelial cells expressing YFP-tagged Bid. Particulars: FL Bid YFP over-expressed, 5 h detached. Type of test: cell-based. The gist of the method:
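FSK7 cells were grown in DMEM/F-12 with 5 ng/ml EGF, 5 μg/ml insulin and 2% FCS at 37 °C, 5% CO₂. They were lipofected with C-terminal YFP-tagged full-length Bid or YFP alone. At 18 h post-transfection cells were detached onto polyHEMA for 5 h, cytospun, PFA-fixed and Hoechst-stained. Apoptosis was scored by nuclear morphology as mean ± SEM.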

Substitutions are numbered along the chain they refer to. Numbers in names are those of the source.

Regarding `CCCCCCCC/C=C\CCCCCCCC(=O)OC[C@@H](O)COP(=O)(O)OCC(O)CO` (stereo partly drawn) [LPG-C18, 1-oleyl-LPG], the Kd (commonly the free concentration of one partner at which half of the binding sites on the other are occupied at equilibrium, for simple one-to-one binding) at Bid R187E was determined as 100 nM; on wt Bid, 80 nM; on Bid K157E, 200 nM.
As to monolysocardiolipin [MCL], the Kd was roughly 1400 nM on Bid R187E, 1300 nM at wt Bid and 1800 nM at Bid K157E.
With `CCCCCCCCCCCCCCCC(=O)OC[C@@H](O)COP(=O)([O-])OCC[N+](C)(C)C` [LPC-C16, 1-palmitoyl-LPC], the “enhancement of cytochrome c release” value in the test with mouse liver mitochondria (2 μM LPC-C16 with 200 nM K157E FL Bid) was “much stronger enhancement”. Moreover, the “increase in capacity of releasing cytochrome c” value with mouse liver mitochondria (2 μM LPC-C16 with 200 nM R187E FL Bid) and in the test with mouse liver mitochondria (2 μM LPC-C16 with 200 nM wt FL Bid) was roughly 2 fold in each case. For the same molecule, the Kd at Bid R187E is 5500 nM; on wt Bid, roughly 4000 nM; at Bid K157E, roughly 4000 nM.

B1: wt Bid: recombinant full-length wild type mouse Bid with N-terminal six-histidine tag (protein, UniProt P70444 1-195, looked up)
chain: T1 sequence (P70444 1-195 R187E) with E187R
modifications: full-length N-terminal His6 tag
Regarding B1, in the test with mouse liver mitochondria, the “release of cytochrome c” value is given as “some release of cytochrome c”.

B2: R187E Bid YFP: C-terminal YFP-tagged full-length mouse Bid R187E expressed by transfection (protein, UniProt P70444 1-195, looked up, variant R187E)
chain: T1 sequence (P70444 1-195 R187E)
modifications: full-length C-terminal YFP tag
Take B2: the “sensitisation to anoikis compared with wt Bid” value in test [1] is “no difference”.

B3: K157E Bid: recombinant mouse Bid, lysine 157 replaced by glutamic acid (protein, UniProt P70444 1-195, looked up, variant K157E)
BH3-interacting domain death …: T1 sequence (P70444 1-195 R187E) with K157E, E187R
Regarding B3, the “release of cytochrome c” value with mouse liver mitochondria is recorded as “did not release cytochrome c”.

B4: wt Bid YFP: C-terminal YFP-tagged full-length wild type mouse Bid expressed by transfection (protein, UniProt P70444 1-195, looked up)
chain: T1 sequence (P70444 1-195 R187E) with E187R
modifications: full-length C-terminal YFP tag
As for B4, the “apoptosis (cell death) after detachment” value in test [1] (nuclear morphology) is given as “around 85%”.

B5: R187E Bid: recombinant mouse Bid, arginine 187 replaced by glutamic acid (protein, UniProt P70444 1-195, looked up, variant R187E)
BH3-interacting domain death …: T1 sequence (P70444 1-195 R187E)
As for B5, in the test on mouse liver mitochondria, the “release of cytochrome c” value was “some release of cytochrome c”.

B6: K157E Bid YFP: C-terminal YFP-tagged full-length mouse Bid K157E expressed by transfection (protein, UniProt P70444 1-195, looked up, variant K157E)
chain: T1 sequence (P70444 1-195 R187E) with K157E, E187R
modifications: full-length C-terminal YFP fusion
Take B6: the “sensitisation to anoikis compared with wt Bid” value in test [1] is listed as “no difference”.
